Measured values as given in ChEMBL document CHEMBL4028913, “Discovery of Novel Potent VEGFR-2 Inhibitors Exerting Significant Antiproliferative Activity against Cancer Cell Lines” (J Med Chem, 2018).
Calls of active or inactive are those of the source. The rule behind the calls is not given here.

Legend:
[1] = tested on: K562; experiment: Cytotoxicity against human K562 cells after 48 hrs by SRB assay; format: functional; conditions: K562, 48 h
How it was run: (§1)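 NCI-60 panel; cells grown in RPMI 1640 with 5% FBS and 2 mM L-glutamine, plated at 5000–40 000 cells/well by doubling time, preincubated 24 h (37 °C, 5% CO2). Drug added at five concentrations, 1-log steps from 10−4 to 10−8 M, for 48 h. Fixed with TCA, stained with 0.4% SRB, absorbance read at 515 nm. Percent growth computed against time-zero and untreated controls; GI50, TGI and LC50 derived.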

[2] = Potency index, ratio of sorafenib GI50 to test compound GI50 for human ovarian cancer cells; format: functional, Ovarian cancer cell
How it was run: (§2)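 GI50 is the concentration giving 50% reduction in net protein increase relative to control. Potency index is the reference-drug GI50 divided by the test-compound GI50.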

[3] = tested on: MDA-MB-468; experiment: Cytotoxicity against human MDA-MB-468 cells after 48 hrs by SRB assay; format: functional; conditions: MDA-MB-468, 48 h; how it was run: as §1
[4] = tested on: HCT-116; experiment: Cytotoxicity against human HCT116 cells after 48 hrs by SRB assay; format: functional; conditions: HCT-116, 48 h; how it was run: as §1
[5] = Potency index, ratio of test compound LC50 to sorafenib LC50 for human renal cancer cells; format: functional, Renal cancer cell
[6] = target: Mitogen-activated protein kinase kinase kinase 7 (Homo sapiens) (UniProt O43318); experiment: Inhibition of human TAK1 at 0.5 uM relative to control
Mitogen-activated protein kinase kinase kinase 7 (Homo sapiens), sequence (O43318 whole entry, looked up): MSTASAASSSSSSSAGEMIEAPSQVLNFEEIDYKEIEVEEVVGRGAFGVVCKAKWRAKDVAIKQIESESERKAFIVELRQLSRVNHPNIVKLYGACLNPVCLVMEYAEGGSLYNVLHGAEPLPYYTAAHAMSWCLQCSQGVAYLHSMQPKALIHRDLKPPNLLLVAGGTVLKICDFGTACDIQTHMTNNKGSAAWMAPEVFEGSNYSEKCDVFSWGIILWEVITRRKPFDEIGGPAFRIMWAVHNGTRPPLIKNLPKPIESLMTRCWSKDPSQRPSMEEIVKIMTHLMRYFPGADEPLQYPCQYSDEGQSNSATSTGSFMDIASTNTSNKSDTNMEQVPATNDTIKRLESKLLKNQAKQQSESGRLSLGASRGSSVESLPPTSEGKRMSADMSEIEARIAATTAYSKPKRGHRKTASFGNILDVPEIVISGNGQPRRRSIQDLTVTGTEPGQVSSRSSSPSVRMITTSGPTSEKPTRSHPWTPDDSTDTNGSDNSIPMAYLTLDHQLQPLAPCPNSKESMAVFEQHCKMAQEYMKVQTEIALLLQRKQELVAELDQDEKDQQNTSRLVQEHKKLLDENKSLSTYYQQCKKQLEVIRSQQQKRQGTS

[7] = tested on: OVCAR-8; experiment: Cytotoxicity against human OVCAR8 cells after 48 hrs by SRB assay; format: functional; conditions: OVCAR-8, 48 h; how it was run: as §1
[8] = target: Ephrin type-A receptor 4 (Homo sapiens) (UniProt P54764); experiment: Inhibition of human EPHA4 at 0.5 uM relative to control
Ephrin type-A receptor 4 (Homo sapiens), sequence (P54764 whole entry): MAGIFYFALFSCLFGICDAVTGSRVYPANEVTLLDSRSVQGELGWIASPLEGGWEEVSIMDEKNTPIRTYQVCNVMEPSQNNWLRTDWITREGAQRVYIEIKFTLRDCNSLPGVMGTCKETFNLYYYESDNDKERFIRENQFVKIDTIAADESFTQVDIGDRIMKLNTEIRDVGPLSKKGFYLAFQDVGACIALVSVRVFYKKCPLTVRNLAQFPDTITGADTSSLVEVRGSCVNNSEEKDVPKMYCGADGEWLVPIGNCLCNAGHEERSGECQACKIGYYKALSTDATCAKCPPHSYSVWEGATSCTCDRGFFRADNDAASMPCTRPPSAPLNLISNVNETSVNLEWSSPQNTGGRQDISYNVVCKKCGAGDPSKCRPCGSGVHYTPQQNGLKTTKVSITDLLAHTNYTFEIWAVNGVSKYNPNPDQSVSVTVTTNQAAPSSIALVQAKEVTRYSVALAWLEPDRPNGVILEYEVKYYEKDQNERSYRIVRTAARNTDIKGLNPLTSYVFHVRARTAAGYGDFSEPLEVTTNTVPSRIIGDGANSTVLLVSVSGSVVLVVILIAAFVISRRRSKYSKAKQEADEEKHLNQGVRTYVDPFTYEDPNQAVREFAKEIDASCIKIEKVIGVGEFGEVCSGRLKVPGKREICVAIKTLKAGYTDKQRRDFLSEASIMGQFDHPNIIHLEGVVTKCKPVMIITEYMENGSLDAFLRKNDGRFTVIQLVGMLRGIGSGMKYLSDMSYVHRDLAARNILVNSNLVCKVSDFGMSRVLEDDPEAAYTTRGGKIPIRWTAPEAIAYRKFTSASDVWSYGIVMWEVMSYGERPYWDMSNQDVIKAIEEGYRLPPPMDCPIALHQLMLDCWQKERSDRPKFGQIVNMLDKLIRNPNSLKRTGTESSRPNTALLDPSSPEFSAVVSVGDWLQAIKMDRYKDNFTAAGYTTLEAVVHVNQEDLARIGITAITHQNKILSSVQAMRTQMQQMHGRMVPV

[9] = Potency index, ratio of sunitinib TGI to test compound TGI for human renal cancer cells; format: functional, Renal cancer cell
[10] = target: Tyrosine-protein kinase ABL1 (Homo sapiens) (UniProt P00519); conditions: at 0.5 µM
Tyrosine-protein kinase ABL1 (Homo sapiens), sequence (P00519 whole entry): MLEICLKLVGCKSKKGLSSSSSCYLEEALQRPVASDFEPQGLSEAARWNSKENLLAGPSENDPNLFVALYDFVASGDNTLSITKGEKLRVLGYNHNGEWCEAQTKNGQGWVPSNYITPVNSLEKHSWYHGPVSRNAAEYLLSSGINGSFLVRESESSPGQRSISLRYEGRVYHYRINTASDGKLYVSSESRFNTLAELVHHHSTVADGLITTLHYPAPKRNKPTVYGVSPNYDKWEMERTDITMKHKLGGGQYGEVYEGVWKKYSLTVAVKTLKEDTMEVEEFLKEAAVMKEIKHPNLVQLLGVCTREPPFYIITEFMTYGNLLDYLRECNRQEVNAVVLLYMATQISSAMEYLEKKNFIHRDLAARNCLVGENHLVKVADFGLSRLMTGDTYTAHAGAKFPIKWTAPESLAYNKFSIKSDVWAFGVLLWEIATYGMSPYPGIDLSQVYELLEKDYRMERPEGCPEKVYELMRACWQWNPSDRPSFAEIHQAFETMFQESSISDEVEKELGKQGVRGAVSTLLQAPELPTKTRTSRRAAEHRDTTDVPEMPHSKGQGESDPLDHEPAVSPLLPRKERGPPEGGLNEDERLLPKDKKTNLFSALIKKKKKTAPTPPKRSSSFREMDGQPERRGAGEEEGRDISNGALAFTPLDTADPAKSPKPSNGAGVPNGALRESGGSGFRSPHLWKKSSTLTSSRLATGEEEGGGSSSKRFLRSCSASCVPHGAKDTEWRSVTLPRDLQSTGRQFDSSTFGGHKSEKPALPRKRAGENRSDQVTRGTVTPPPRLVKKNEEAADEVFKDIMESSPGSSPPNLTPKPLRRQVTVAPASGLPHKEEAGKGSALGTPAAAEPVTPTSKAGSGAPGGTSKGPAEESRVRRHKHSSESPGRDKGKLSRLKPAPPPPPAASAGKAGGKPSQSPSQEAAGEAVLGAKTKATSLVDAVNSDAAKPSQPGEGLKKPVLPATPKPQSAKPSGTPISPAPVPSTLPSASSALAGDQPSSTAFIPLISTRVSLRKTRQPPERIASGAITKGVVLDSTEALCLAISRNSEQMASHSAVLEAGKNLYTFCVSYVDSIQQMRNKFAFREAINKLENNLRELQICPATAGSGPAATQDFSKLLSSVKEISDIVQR

[11] = Potency index, ratio of sunitinib GI50 to test compound GI50 for human prostate cancer cells; format: functional, Prostate cancer cell
[12] = tested on: UO-31; experiment: Cytotoxicity against human UO31 cells after 48 hrs by SRB assay; format: functional; conditions: UO-31, 48 h
How it was run: (§3)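 NCI-60 panel, five doses at 1-log steps from 10−4 to 10−8 M. Cells grown in RPMI 1640 with 5% FBS and 2 mM L-glutamine, seeded at 5000–40 000 cells/well and preincubated 24 h. Tz plates were TCA-fixed at drug addition. Drug exposure 48 h at 37 °C, then TCA fixation, 0.4% SRB stain and absorbance at 515 nm. GI50 taken from percent growth relative to Tz and control.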

[13] = tested on: KM12; experiment: Cytotoxicity against human KM12 cells after 48 hrs by SRB assay; format: functional; conditions: KM12, 48 h; how it was run: as §1
[14] = organism: Homo sapiens; experiment: Inhibition of human DDR at 0.5 uM relative to control
[15] = tested on: COLO 205; experiment: Cytotoxicity against human COLO205 cells after 48 hrs by SRB assay; format: functional; conditions: COLO 205, 48 h; how it was run: as §1
[16] = target: Vascular endothelial growth factor receptor 1 (Homo sapiens) (UniProt P17948); experiment: Inhibition of human Flt1 at 0.5 uM relative to control
Vascular endothelial growth factor receptor 1 (Homo sapiens), sequence (P17948 whole entry): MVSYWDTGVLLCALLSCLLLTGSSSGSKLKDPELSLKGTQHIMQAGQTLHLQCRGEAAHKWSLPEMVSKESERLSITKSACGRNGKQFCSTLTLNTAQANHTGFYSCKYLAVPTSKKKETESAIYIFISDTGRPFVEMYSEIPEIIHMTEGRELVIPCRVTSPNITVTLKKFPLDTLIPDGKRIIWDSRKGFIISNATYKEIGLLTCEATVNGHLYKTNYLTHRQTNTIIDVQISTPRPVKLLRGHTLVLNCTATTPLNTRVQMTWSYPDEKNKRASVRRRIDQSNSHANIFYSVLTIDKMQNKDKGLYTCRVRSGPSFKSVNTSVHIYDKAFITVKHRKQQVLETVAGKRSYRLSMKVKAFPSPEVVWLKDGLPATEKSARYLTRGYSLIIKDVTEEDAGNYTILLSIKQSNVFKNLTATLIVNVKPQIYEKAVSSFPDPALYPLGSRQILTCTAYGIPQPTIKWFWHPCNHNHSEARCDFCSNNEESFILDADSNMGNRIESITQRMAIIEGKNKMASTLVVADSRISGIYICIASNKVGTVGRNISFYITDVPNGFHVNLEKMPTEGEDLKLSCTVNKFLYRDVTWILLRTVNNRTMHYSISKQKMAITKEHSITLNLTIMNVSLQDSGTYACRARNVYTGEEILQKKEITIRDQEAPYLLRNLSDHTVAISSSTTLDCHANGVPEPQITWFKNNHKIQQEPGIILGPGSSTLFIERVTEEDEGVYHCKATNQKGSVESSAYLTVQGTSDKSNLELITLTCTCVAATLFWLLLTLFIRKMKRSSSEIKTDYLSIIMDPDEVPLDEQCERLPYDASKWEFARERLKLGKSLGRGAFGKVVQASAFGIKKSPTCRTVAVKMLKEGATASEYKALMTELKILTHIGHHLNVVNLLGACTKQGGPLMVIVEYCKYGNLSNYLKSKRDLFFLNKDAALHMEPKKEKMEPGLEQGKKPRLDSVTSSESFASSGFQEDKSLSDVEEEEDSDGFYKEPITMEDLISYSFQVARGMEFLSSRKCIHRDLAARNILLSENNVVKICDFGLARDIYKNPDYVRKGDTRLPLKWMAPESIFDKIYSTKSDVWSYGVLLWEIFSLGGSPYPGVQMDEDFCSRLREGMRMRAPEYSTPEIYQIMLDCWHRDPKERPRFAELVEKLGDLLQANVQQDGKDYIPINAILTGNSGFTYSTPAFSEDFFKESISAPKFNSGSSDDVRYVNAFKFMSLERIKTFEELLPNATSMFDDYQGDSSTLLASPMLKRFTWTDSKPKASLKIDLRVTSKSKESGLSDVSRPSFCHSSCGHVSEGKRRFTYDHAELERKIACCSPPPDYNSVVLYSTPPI

[17] = tested on: DU-145; experiment: Cytotoxicity against human DU145 cells after 48 hrs by SRB assay; format: functional; conditions: DU-145, 48 h; how it was run: as §1
[18] = tested on: SF-268; experiment: Cytotoxicity against human SF268 cells after 48 hrs by SRB assay; format: functional; conditions: SF-268, 48 h; how it was run: as §1
[19] = tested on: HT-29; experiment: Cytotoxicity against human HT-29 cells after 48 hrs by SRB assay; format: functional; conditions: HT-29, 48 h; how it was run: as §1
[20] = tested on: NCI-H226; experiment: Cytotoxicity against human NCI-H226 cells after 48 hrs by SRB assay; format: functional; conditions: NCI-H226, 48 h; how it was run: as §1
[21] = tested on: SK-MEL-2; experiment: Cytotoxicity against human SK-MEL-2 cells after 48 hrs by SRB assay; format: functional; conditions: SK-MEL-2, 48 h; how it was run: as §1
[22] = tested on: Melanoma cell; experiment: Potency index, ratio of sorafenib GI50 to test compound GI50 for human melanoma cells; format: functional; how it was run: as §2
[23] = tested on: 786-0; experiment: Cytotoxicity against human 786-0 cells after 48 hrs by SRB assay; format: functional; conditions: 786-0, 48 h; how it was run: as §1
[24] = tested on: Leukemia cell; experiment: Potency index, ratio of sorafenib GI50 to test compound GI50 for human leukemia cells; format: functional; how it was run: as §2
[25] = tested on: HCC 2998; experiment: Cytotoxicity against human HCC2998 cells after 48 hrs by SRB assay; format: functional; conditions: HCC 2998, 48 h; how it was run: as §1
[26] = Potency index, ratio of sunitinib GI50 to test compound GI50 for human breast cancer cells; format: functional, Breast cancer cell; how it was run: as §2
[27] = Potency index, ratio of test compound LC50 to sunitinib LC50 for human prostate cancer cells; format: functional, Prostate cancer cell
[28] = tested on: MDA-MB-435; experiment: Growth inhibition of human MDA-MB-435 cells after 72 hrs by CellTiter-Glo assay; format: functional, cell-based; conditions: MDA-MB-435, 72 h
How it was run: (§4)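 Cells in exponential phase seeded at 2000–4000 cells/well, then exposed 72 h at 37 °C, 5% CO2 with 0.1% final DMSO. Single-point screen at 10 μM final. […] Read-out was CellTiter-Glo luminescence.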

[29] = tested on: ACHN; experiment: Cytotoxicity against human ACHN cells after 48 hrs by SRB assay; format: functional; how it was run: as §1
[30] = tested on: LOX IMVI; experiment: Cytotoxicity against human LOXIMVI cells after 48 hrs by SRB assay; format: functional; how it was run: as §1
[31] = tested on: T47D; experiment: Cytotoxicity against human T47D cells after 48 hrs by SRB assay; format: functional; how it was run: as §3
[32] = tested on: HUVEC; experiment: Growth inhibition of HUVEC after 72 hrs by CellTiter-Glo assay; format: functional, cell-based; conditions: Homo sapiens; how it was run: as §4
[33] = tested on: Malme-3M; experiment: Cytotoxicity against human MALME-3M cells after 48 hrs by SRB assay; format: functional; how it was run: as §1
[34] = read-out: LC50 (the source's name)

## COc1cc2ncnc(Oc3ccc(NC(=O)Nc4ccc(CN5CCOCC5)c(C(F)(F)F)c4)c4ccccc34)c2cc1OC
[1]
  GI50: < 0.01 µM
  TGI: 1.12 µM
[1]; [34]
  CC50: 95.5 µM
[2]
  RatioGI50: 3.9 - 9.5
[3]
  GI50: 0.23 µM
  TGI: 2.82 µM
[3]; [34]
  CC50: 72.4 µM
[4]
  GI50: 0.79 µM
  TGI: 2.57 µM
[4]; [34]
  CC50: 7.08 µM
[5]
  RatioLC50: 2
[6]
  inhibition: Active
[7]
  GI50: 0.4 µM
  TGI: 9.55 µM
[7]; [34]
  CC50: > 100 µM
[8]
  inhibition: Active
[9]
  Ratio: 3.2
[10]
  inhibition: Active
[11]
  RatioGI50: 1.5
[12]
  GI50: 0.2 µM
  TGI: 10.2 µM
[12]; [34]
  CC50: 38 µM
[13]
  GI50: 0.2 µM
  TGI: 2.51 µM
[13]; [34]
  CC50: > 100 µM
[14]
  inhibition: Active
[15]
  GI50: 0.38 µM
  TGI: 3.39 µM
[15]; [34]
  CC50: > 100 µM
[16]
  inhibition: Active
[17]
  GI50: 1.55 µM
  TGI: 13.2 µM
[17]; [34]
  CC50: 44.7 µM
[18]
  GI50: 0.46 µM
  TGI: 15.8 µM
[18]; [34]
  CC50: 79.4 µM
[19]
  GI50: 0.45 µM
  TGI: 13.2 µM
[19]; [34]
  CC50: > 100 µM
[20]
  GI50: 0.07 µM
  TGI: 13.8 µM
[20]; [34]
  CC50: > 100 µM
[21]
  GI50: 1.48 µM
  TGI: 13.8 µM
[21]; [34]
  CC50: > 100 µM
[22]
  RatioGI50: 1.6 - 2.9
[23]
  GI50: 0.79 µM
  TGI: 5.37 µM
[23]; [34]
  CC50: 26.9 µM
[24]
  RatioGI50: 3.9 - 9.5
[25]
  GI50: 5.25 µM
  TGI: 20.9 µM
[25]; [34]
  CC50: 75.9 µM
[26]
  RatioGI50: 5 - 7.7
[27]
  RatioLC50: 1.7
[28]
  IC50: 2.36 µM
[29]
  GI50: 0.32 µM
  TGI: 1.62 µM
[29]; [34]
  CC50: 14.1 µM
[30]
  GI50: 1.1 µM
  TGI: 2.82 µM
[30]; [34]
  CC50: 7.24 µM
[31]
  GI50: 0.25 µM
  TGI: 4.27 µM
[31]; [34]
  CC50: > 100 µM
[32]
  IC50: 0.63 µM
[33]
  GI50: 0.3 µM
  TGI: 1.55 µM
[33]; [34]
  CC50: 5.75 µM
